Source: PubChem
TRPC4 PAM = positive allosteric modulators of TRPC4, primary screen, cell-based, mouse TRPC4beta, HEK293 mu-opioid, Fluo-4 calcium; Short transient receptor potential channel 4 (Mus musculus), Q9QUQ5; DAMGO EC20, Fluo-4 Ca2+ flux; active compounds read high; B-score at 10 µM; hit rate 0.42% among 310,000; AID 2227, 2009;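 active means B-score of calcium response area above 5 SD of library B-scores, with initial fluorescence ratio within 5 SD of library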;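 further: B-score of integrated fluorescence ratio over time as area under calcium response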
TRPC6 inh = mouse TRPC6 channel inhibitors, primary screen, cell-based, HEK293, membrane potential dye; Short transient receptor potential channel 6 (Mus musculus), Q61143; ACh-evoked depolarization; active compounds read low; B-score at 10 µM; hit rate 1.1% among 310,000;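 active means B-score under library mean minus 3 SD, initial fluorescence not abnormally high, positive integrated signal ratio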;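 further: B-score derived from integrated fluorescence ratio over the kinetic read; more negative B-score means stronger inhibition of depolarization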
TRPC4 block = inhibitors of mouse TRPC4 channel, primary screen, Fluo4 calcium, HEK293 TRPC4beta/mu-opioid cells | Short transient receptor potential channel 4 (Mus musculus), Q9QUQ5 | DAMGO-evoked Fluo4 calcium flux; active compounds read low | B-score at 10 µM | hit rate 0.39% among 300,000 | AID 2247, 2010;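 active means B-score over 3 SD under the library average, no early fluorescence shift, positive overall ratio signal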
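Assay system: TRPC4beta/mu-opioid receptor HEK293 cell line; compound dosing: single concentration per test compound; detection: Fluo4 Ca2+ flux fluorescence; evaluation: per-well B score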
Kir21 inh = inhibitors of mouse Kir2.1 inward-rectifier potassium channel; Inward rectifier potassium channel 2 (Mus musculus), P35561; HEK293-Kir2.1, FluxOR thallium flux fluorescence; active compounds read low; B-score at 10 µM; hit rate 0.85% among 310,000; AID 1672, 2009;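 active means fluorescence ratio B-score at or below minus 3 SD of library scores, with starting-brightness B-score within 2 SD, cut at about -4.2 in these data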;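 further: channel flux triggered by added potassium and thallium sulfate stimulus; B-score of peak minus minimum fluorescence over baseline after thallium stimulus; more negative B-score means stronger Kir2.1 block with less thallium influx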
Target sequence (P35561 whole entry, looked up): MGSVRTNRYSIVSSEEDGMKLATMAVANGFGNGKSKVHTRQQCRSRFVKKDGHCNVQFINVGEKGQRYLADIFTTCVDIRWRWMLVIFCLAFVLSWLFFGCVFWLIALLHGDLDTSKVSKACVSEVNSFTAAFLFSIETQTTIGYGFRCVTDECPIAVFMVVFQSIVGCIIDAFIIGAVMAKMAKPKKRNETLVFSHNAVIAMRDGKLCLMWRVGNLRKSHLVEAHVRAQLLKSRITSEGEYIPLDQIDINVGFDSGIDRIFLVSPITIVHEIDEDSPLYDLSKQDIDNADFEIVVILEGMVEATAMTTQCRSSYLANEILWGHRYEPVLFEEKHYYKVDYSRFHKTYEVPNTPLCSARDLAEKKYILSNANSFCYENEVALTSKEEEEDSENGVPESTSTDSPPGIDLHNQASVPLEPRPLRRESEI
TRPC6 act = mouse TRPC6 channel activators, primary screen, cell-based, HEK293, membrane potential dye. hit rate 0.13% among 310,000. AID 2550, 2010. HEK293-TRPC6 membrane potential dye fluorescence; active compounds read high. B-score at 10 µM;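 active means B-score of the integrated fluorescence ratio above library mean plus 3 SD, and starting fluorescence ratio within library mean plus 5 SD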;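 further: higher score means more depolarization so channel activation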
TRPC4 agonist = activators of mouse TRPC4 channel, primary screen, Fluo4 calcium, HEK293 TRPC4beta/mu-opioid cells | Short transient receptor potential channel 4 (Mus musculus), Q9QUQ5 | Fluo4 calcium fluorescence; active compounds read high | B-score at 10 µM | hit rate 0.49% among 310,000 | AID 2237, 2010;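 active means B-score above 5 SD of library B-scores, and initial fluorescence ratio not above library mean plus 5 SD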;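 further: positive B-score marks a calcium rise read as TRPC4 activation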
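system = HEK293 cells stably co-expressing mouse TRPC4beta and mu-opioid receptor | schedule = Fluo4 dye loading 45 min at room temperature, 110 s recording | measure = B-scored integrated calcium fluorescence ratio | signal = Fluo4 calcium-sensitive dye fluorescence, kinetic, 1 Hz baseline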
TRPC4 sel inh 2 = second selectivity test of TRPC6 inhibitors: effect on mouse TRPC4 | inhibition, % at 10 µM | hit rate 42% among 920 | shares compounds with TRPC6 inh | HEK293 TRPC4/MOR, membrane potential dye fluorescence; channel activated by saturating DAMGO dose;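 active means compounds whose fluorescence signal differed from control wells by over 3 SD, either direction, in both duplicate plates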
TRPC4 spec = mouse TRPC4 modulation by TRPC6 hits, confirmation, selectivity assay for TRPC6 inhibitor project, cell-based, HEK293 TRPC4/mu-opioid, membrane potential dye. shares compounds with TRPC6 inh. membrane potential fluorescence. activity change, negative = inhibition, % at 10 µM. hit rate 61% among 920;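 active means rise or fall in signal beyond 3 SD of buffer-only wells in both replicate plates, either sign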;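 further: integrated kinetic ratio of fluorescence range over baseline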
HEK293 MPD ctr 2-1 = nonspecific membrane potential effects, parental HEK293, confirmation, counter-screen for TRPC6 inhibitor project, cell-based, second counter screen | shares compounds with TRPC6 inh | parental HEK293 membrane potential dye fluorescence; maximal acetylcholine challenge after compound addition | signal change vs control, % at 10 µM | hit rate 31% among 920;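 active means membrane potential signal moving either way by over 3 SD of the maximum-effect control, in both duplicate plates, meaning non-specific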
HEK293 MPD ctr-1 = membrane potential modulation in parental HEK293, confirmation, counter-screen for TRPC6 inhibitor project, cell-based | shares compounds with TRPC6 inh | parental HEK293 membrane potential dye fluorescence | membrane potential signal change, % at 10 µM | hit rate 60% among 920 | AID 2780, 2010;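 active means membrane potential signal shifting up or down by more than 3 SD of buffer-only wells, on both duplicate plates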
HEK293 MPD ctr-2 = parental HEK293 membrane potential modulation, confirmation, counter-screen for TRPC6 modulator project, cell-based; membrane potential signal change, % at 10 µM; hit rate 51% among 2,400; membrane potential dye fluorescence; shares compounds with TRPC6 inh; AID 488924, 2010;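 active means membrane potential signal moves up or down beyond 5 SD from buffer-only wells, on both duplicate plates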
HEK293 MPD ctr 2-2 = second check of TRPC6 modulator effects in parental HEK293 cells; shares compounds with TRPC6 inh; hit rate 14% among 2,400; AID 488926; inhibition, % at 10 µM; membrane potential dye fluorescence; after compound, maximal acetylcholine stimulation;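 active means membrane potential signal drops by more than 5 SD from the mean control signal, in both duplicate plates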;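 further: plate controls were acetylcholine ECmax control wells for no effect and buffer only wells for full effect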
TRPC4 ctr mod = TRPC4 modulation by TRPC6 hit compounds, confirmation, selectivity assay for TRPC6 modulator project, cell-based, HEK293 TRPC4/mu-opioid, membrane potential dye, mouse. shares compounds with TRPC6 inh. hit rate 69% among 2,400. membrane potential fluorescence. percent change from control (negative = decrease, positive = increase), % at 10 µM;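 active means membrane potential signal moved up or down beyond 5 SD of buffer control wells, in both duplicate plates, actives on both sides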;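 further: plate controls were assay buffer wells for no effect and DAMGO maximal-effect wells for full effect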
TRPC4/MOR inh 2 = mouse TRPC4 off-target activity of TRPC6 modulators, second screen; shares compounds with TRPC6 inh; HEK293 TRPC4/mu-opioid, membrane potential dye fluorescence; stimulated with maximal-effect DAMGO; inhibition, % at 10 µM; hit rate 55% among 2,400; AID 488928;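 active means drop in membrane potential signal beyond 5 SD of the control wells in both duplicate plates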;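 further: TRPC4 counter screen for TRPC6 hits run under conditions tuned for TRPC6 not TRPC4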
TRPC6 inh conf = mouse TRPC6 channel inhibitors, confirmation, HEK293 cells, membrane potential dye, duplicate; shares compounds with TRPC6 inh; ACh-evoked depolarization; inhibition, % at 10 µM; hit rate 43% among 3,300;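 active means fluorescence ratio falls more than 5 SD below the full-stimulation control mean, in both duplicate runs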;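 further: integrated fluorescence ratio of peak minus minimum over baseline after agonist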
TRPC6 act conf = mouse TRPC6 channel activators, confirmation, HEK293 cells, membrane potential dye, duplicate. activation, % at 10 µM. AID 488961, 2010. HEK293-TRPC6 membrane potential dye fluorescence, FDSS. hit rate 11% among 2,800. shares compounds with TRPC6 inh;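 active means ratio signal rise beyond 5 SD above unstimulated control wells' mean, seen in both duplicate runs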;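 further: plate controls were buffer EC0 wells for no effect and acetylcholine ECmax response for full effect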
* hit, by the source's call; i = inactive; . = not tested or not shown; + = active, no number. A selection: hits, their analogues and other compounds. The true share with any hit is near 2.9%.

SMILES | TRPC4 PAM | TRPC6 inh | TRPC4 block | Kir21 inh | TRPC6 act | TRPC4 agonist | HEK293 MPD ctr-2 | HEK293 MPD ctr 2-2 | TRPC4 ctr mod | TRPC4/MOR inh 2 | TRPC6 inh conf | TRPC6 act conf | others
O=C(c1cccc(-n2cccc2)c1)N1CCN(S(=O)(=O)c2ccccc2)CC1 | i | -7* | i | 1.6 | i | i | . | . | . | . | 66%* | i | TRPC4 sel inh 2=i;TRPC4 spec=i;HEK293 MPD ctr 2-1=i;HEK293 MPD ctr-1=i
c1ccc(C[C@H]2CNCCN2CCCCC2CCCCC2)cc1 | i | -6* | i | -3.3 | i | i | i | i | i | 48%* | i | i
CCOC(=O)C(=O)N1CCN(c2nc(-c3ccc(Cl)cc3)cs2)CC1 | i | -6.2* | i | 0.59 | i | i | i | i | i | i | i | i
CN(C)CCCNc1nc(-c2ccccc2)nc2ccccc12 | i | -7.7* | i | 0.24 | i | i | . | . | . | . | 65%* | i | TRPC4 sel inh 2=40%*;TRPC4 spec=-27%*;HEK293 MPD ctr 2-1=i;HEK293 MPD ctr-1=-347%*
Cc1c(F)cccc1NS(=O)(=O)c1ccc2c(c1)c(C)cc(=O)n2C | i | -6.8* | i | -2.6 | i | i | . | . | . | . | i | i | TRPC4 sel inh 2=i;TRPC4 spec=i;HEK293 MPD ctr 2-1=i;HEK293 MPD ctr-1=i
C/C(=N\NC(=O)c1cc(C)oc1C)c1ccc2ccccc2c1 | i | i | i | 0.09 | i | i | . | . | . | . | . | .
Cc1ccc(-c2csc(=Nc3cccnc3)n2CCCn2ccnc2)cc1C | i | -5.4* | i | -4.5* | i | i | 106%* | i | 15%* | 65%* | 44%* | .
COc1ccc(/C=C2\SC(=NCc3ccccc3)NC2=O)cc1 | i | -6.2* | i | 1.2 | i | i | i | i | i | i | i | i
C/C(CC(=O)N(C(C)C)C(C)C)=N\NC(=O)COc1ccc(Br)cc1Br | i | i | i | -0.24 | i | i | . | . | . | . | . | .
CN(C)C(=O)N1CCCC(C(=O)NCc2ccccc2Cl)C1 (stereo not drawn) | i | -5.3* | i | 0.05 | i | i | i | i | i | i | i | i
COc1ccc(CCNC(=O)c2c(-c3ccccc3)noc2C)cc1OC | i | i | i | -0.5 | i | i | . | . | . | . | . | .
Cc1ccc(NC(=O)Nc2ccc3c(c2)C(=O)OC3)cc1Cl | i | i | i | 1.7 | i | i | . | . | . | . | . | .
CN(C)c1ccc(/C=C/C(=O)c2cccnc2)cc1 | i | i | i | -7 | 133* | i | + | + | 470%* | 160%* | . | 864%*
Cc1ccc(NC(=O)CSC(C)C(=O)OCC(=O)N2CCN(C(=O)c3ccco3)CC2)cc1 (stereo not drawn) | i | i | i | 0.72 | i | i | . | . | . | . | . | .
Cc1ccc(C#CC[N+]2(CC#Cc3ccc(C)cc3)CCCCC2)cc1 | i | -5.4* | i | -6.8* | i | i | 92%* | i | 17%* | i | 44%* | .
Cc1onc(-c2ccccc2Cl)c1C(=O)N(C)C1CCCCC1 | i | i | i | -0.33 | i | i | . | . | . | . | . | .
Cc1ccccc1OCCCCCCN1CCNCC1 | 10* | -8.2* | i | 0.17 | i | i | . | . | . | . | i | i | TRPC4 sel inh 2=54%*;TRPC4 spec=1.8%*;HEK293 MPD ctr 2-1=i;HEK293 MPD ctr-1=4.1%*
CC(C)C(=O)NNC(=O)c1cc2sccc2s1 | i | i | i | 0.22 | i | i | . | . | . | . | . | .
COc1ccc(CCN(C)Cc2ccc(C(=O)Nc3ccccc3)cc2)cc1OC | i | i | i | -0.06 | i | i | . | . | . | . | . | .
COCCn1c(SCc2nc3ccccc3c(=O)[nH]2)nc2ccccc2c1=O | i | i | i | 0.45 | i | i | . | . | . | . | . | .
Cc1ccc(O)c([C@H](CCN(C(C)C)C(C)C)c2ccccc2)c1 | i | -6.2* | i | -2.2 | i | i | 174%* | 96%* | 33%* | 41%* | 87%* | .
